From ChEMBL document CHEMBL1125156, “Inhibitors of human leukocyte proteinase-3” (J Med Chem, 1990)
Calls of active or inactive are those of the source. No cut-off for these calls is given here.

Tests used:
[1] = target: T1, Myeloblastin (Homo sapiens) (UniProt P24158); assay: Evaluated for the inhibition of Human leukocyte Proteinase 3 (PR-3) following a 10-min incubation with a 50-fold excess of inhibitor; conditions: concentration not given here
T1 sequence (whole entry): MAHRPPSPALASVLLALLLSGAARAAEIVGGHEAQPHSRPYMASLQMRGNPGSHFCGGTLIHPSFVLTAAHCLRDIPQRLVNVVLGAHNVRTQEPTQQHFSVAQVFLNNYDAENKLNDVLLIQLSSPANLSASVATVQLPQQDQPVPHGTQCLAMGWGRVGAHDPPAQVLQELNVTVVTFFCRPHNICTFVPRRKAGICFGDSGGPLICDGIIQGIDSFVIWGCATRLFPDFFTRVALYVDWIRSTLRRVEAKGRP

[2] = target: T1, Myeloblastin (Homo sapiens); assay: Evaluated for the inhibition of Human leukocyte Proteinase 3 (PR-3)
Procedure, shortened: (§1)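 PR-3 purified from polymorphonuclear leukocyte granules. Inhibitor in DMSO was incubated with enzyme in 0.1 M phosphate, pH 6.5, in a constant-temperature bath. Aliquots taken over time went into BOC-Ala-p-nitrophenol (20 mM acetonitrile stock) in phosphate buffer. After 30 s, A347.5 was read for 1 min. kobs came from ln(vt/v0) versus time and is reported as kobs/[I] (M-1 s-1).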

[3] = target: T2, Neutrophil elastase (Homo sapiens) (UniProt P08246); assay: Evaluated for the inhibition of Human leukocyte elastase
T2 sequence (whole entry): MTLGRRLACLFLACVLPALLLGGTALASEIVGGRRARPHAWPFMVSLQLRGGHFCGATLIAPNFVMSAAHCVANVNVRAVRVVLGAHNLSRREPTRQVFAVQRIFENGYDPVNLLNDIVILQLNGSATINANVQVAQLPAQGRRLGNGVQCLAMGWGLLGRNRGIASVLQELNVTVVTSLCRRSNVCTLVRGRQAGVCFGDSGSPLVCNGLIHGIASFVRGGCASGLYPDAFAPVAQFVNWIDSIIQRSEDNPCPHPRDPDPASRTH

[4] = target: T1, Myeloblastin (Homo sapiens); assay: Evaluated for the inhibition of Human leukocyte Proteinase 3 (PR-3); Inactive; procedure, shortened: as §1

With `O=C1CC(Cc2ccccc2)C(=O)N1OS(=O)(=O)/C=C/c1ccccc1` (stereo not drawn) the inhibition [1] was < 35%.
`CC1CC(=O)N(OS(C)(=O)=O)C1=O` (stereo not drawn) was tested, and the K obs / 1 [2] was 2300 M⁻¹ s⁻¹.
With `CS(=O)(=O)ON1C(=O)CC(Cc2ccccc2)C1=O` (stereo not drawn) the K obs / 1 [3] was 1100 M⁻¹ s⁻¹ and the “K obs / 1” value [4] was “inactive”.
`CCCCC1CC(=O)N(OS(=O)(=O)/C=C/c2ccccc2)C1=O` (stereo not drawn) was tested, and the K obs / 1 [2] was 3800 M⁻¹ s⁻¹.
Work on `CC(C)C1CC(=O)N(OS(=O)(=O)/C=C/c2ccccc2)C1=O` (stereo not drawn) yielded a K obs / 1 [3] of 100000 M⁻¹ s⁻¹ and a K obs / 1 [2] of 8100 M⁻¹ s⁻¹.
In the case of `CC(C)C1CC(=O)N(OS(C)(=O)=O)C1=O` (stereo not drawn), the K obs / 1 [2] is reported as 2200 M⁻¹ s⁻¹.
For `CCCC1CC(=O)N(OS(C)(=O)=O)C1=O` (stereo not drawn), the K obs / 1 [3] was 8600 M⁻¹ s⁻¹ and the K obs / 1 [2] was 8600 M⁻¹ s⁻¹.
In the case of `CC1CC(=O)N(OS(=O)(=O)/C=C/c2ccccc2)C1=O` (stereo not drawn), the K obs / 1 [2] is reported as 4500 M⁻¹ s⁻¹.
`CCC1CC(=O)N(OS(C)(=O)=O)C1=O` (stereo not drawn) showed a K obs / 1 [2] of 13400 M⁻¹ s⁻¹.
`CC(C)CC1CC(=O)N(OS(C)(=O)=O)C1=O` (stereo not drawn) showed a K obs / 1 [2] of 1200 M⁻¹ s⁻¹.
`CC(C)CC1CC(=O)N(OS(=O)(=O)/C=C/c2ccccc2)C1=O` (stereo not drawn) showed a K obs / 1 [2] of 10400 M⁻¹ s⁻¹.
`CS(=O)(=O)ON1C(=O)CCC1=O` was tested, and the “K obs / 1” value [4] was “inactive”.
`CCCCC1CC(=O)N(OS(C)(=O)=O)C1=O` (stereo not drawn) showed a K obs / 1 [3] of 4100 M⁻¹ s⁻¹ and a K obs / 1 [2] of 800 M⁻¹ s⁻¹.
In the case of `O=C1CCC(=O)N1OS(=O)(=O)/C=C/c1ccccc1`, the inhibition [1] is reported as < 35%.
